Screening results as filed in PubChem BioAssay.
An excerpt weighted towards active compounds, which were near 2.2% of everything screened.
BaF3 parental – parental Ba/F3 cell viability inhibition, counter-screen for JAK2V617F inhibitor project, murine pro-B, CellTiter-Glo luminescence; inhibition, % at 5.6 µM; CellTiter-Glo ATP luminescence; 220,000 tested, 1.1% active; AID 1486, 2009;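 active = inhibition above a per-campaign cutoff, the mean inhibition of all tested compounds plus 3 SD, cut at about 27% in these data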;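 also: 0% = DMSO wells and 100% = JAK Inhibitor I control wells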
Ba/F3 V617F tox – reduced viability of JAK2V617F-dependent Ba/F3 cells, primary screen, JAK2V617F inhibitor project, cell-based, Ba/F3 EpoR-JAK2V617F, luminescence. inhibition, % at 5.6 µM. 220,000 tested, 1.1% active. ATP luminescence;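 active = inhibition above the campaign mean plus 3 SD over all tested compounds, cut at about 24% in these data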;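 also: cytokine-independent growth of Ba/F3 cells driven by EpoR plus mutant JAK2; 0% = DMSO-treated cells and 100% = JAK inhibitor I control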
APP 5UTR inh – inhibitors of APP translation via 5'UTR reporter, primary screen, APP 5'UTR luciferase, SH-SY5Y cells; inhibition, % at 2 µM; SH-SY5Y APP 5'UTR-luciferase reporter, luminescence; 190,000 tested, 0.82% active;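 active = inhibition above a set limit, derived from the sample mean plus 3 SD, cut at about 45% in these data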
bCat nuc transl – modulators of beta-catenin nuclear translocation, primary screen, imaging, HeLa cells, immunofluorescence, high-content. 190,000 tested, 0.3% active. nuclear translocation activity, % at 5 µM;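 active = nuclear translocation activity above 50% at 5 µM, with a well cell count of 50 or more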;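 also: per-cell ratio of nuclear to cytoplasmic median beta-catenin stain intensity; plate controls were DMSO negative control for no effect and GSK-3 inhibitor IX positive control for full effect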
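Technique: fluorescence imaging of beta-catenin antibody stain plus DAPI / Material: human HeLa cell line / Incubation: compound treatment 24 h, 37°C, 5% CO2 / Read-out basis: % activation of per-cell nuclear versus cytoplasmic median beta-catenin signal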
MT stabilizer – microtubule stabilizers in HeLa cells, primary screen, imaging, high-content imaging; HeLa tubulin immunostaining HCS, 24 h; share of cells brighter than vehicle mean+2SD; % tubulin-high responders, % at 10 µM; 200,000 tested, 0.83% active; AID 2205, 2009;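 active = plate Z-score above 3 for both tubulin-high and condensed-nucleus cell shares, with cell loss under 80%, at 10 µM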;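 also: anti alpha tubulin signal scored within the nucleus-defined area of each cell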
IEC-6 tox – cytotoxicity in IEC-6 intestinal epithelial cells, primary screen, cytotoxicity control for KLF5 inhibitor project, cell-based, luminescence; inhibition, % at 5 µM; 290,000 tested, 0.78% active; IEC-6 cytotoxicity, luminescence viability; AID 1825, 2009; in the data active = inhibition above about 22%;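 also: 0% = plate median of test compound wells and 100% = cytotoxic reference compound wells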
Starred values were filed as active, the others as inactive; . = no result shown.

SMILES	BaF3 parental	Ba/F3 V617F tox	APP 5UTR inh	bCat nuc transl	MT stabilizer	IEC-6 tox
CCOC(=O)Nc1ccc(C(=O)c2ccncc2)cc1	.	.	.	.	.	4.5
COc1ccccc1C(=O)N/C(=C\c1cn(S(=O)(=O)N(C)C)c2ccccc12)C(=O)NCCN1CCOCC1	.	.	.	.	.	-1.3
CC(C)C[C@@H](CSc1ccccc1)N1CCN(CC(C)C)CCC1=O	.	.	.	.	.	-2.8
C/C(=N\NC(=S)NCc1ccccc1)c1ccco1	67.2*	-0.7	-10.7	-2.2	3.7	-2.7
Oc1c(N=Nc2ccccn2)ccc2ccccc12	4.5	12.3	82.2*	6.6	3.2	12.3
COc1ccc(-c2cn(-c3ccc(Cl)cc3)c3[n+]2CCCCC3)cc1	68.0*	71.4*	.	1.2	.	3.4
Cc1nn(C)c(C)c1S(=O)(=O)N(CC(=O)NCCCN1CC(C)CC(C)C1)c1ccc(C(C)C)cc1 (stereo not given)	.	.	.	.	.	5.6
O=C(Nc1ccc2c(c1)OCCO2)c1cccc2nc3ccccc3nc12	2.3	-2.0	45.7*	-0.4	2.3	1.0
Cc1ccccc1C1=NC(C(F)(F)F)(C(F)(F)F)c2c(n(C)c(=O)n(C)c2=O)N1	5.6	3.4	-18.5	4.5	2.7	5.1
CN1/C(=C\C(=S)NC(=O)c2cccc(Br)c2)C(C)(C)c2ccccc21	63.6*	58.6*	-10.4	-2.6	6.3	0.9
CCOc1ccc(NC(=O)CC2S/C(=N/N=C3CCCCCC3)NC2=O)cc1 (stereo not given)	.	.	.	.	.	-5.6
O=C(C1=C[C@@H](c2csc3ccccc23)C[C@@H](OCc2ccc(CO)cc2)O1)N1CCN(Cc2ccc3c(c2)OCO3)CC1	-0.3	1.7	12.8	48.7	21.7*	-1.3
COC(=O)c1ccccc1NC(=O)CN(c1ccc(OC)cc1)S(C)(=O)=O	5.2	1.1	-1.8	2.2	29.1*	-1.4
O=C(Nc1ccc(N2CCOCC2)cc1)c1ccc(Br)o1	.	.	.	.	.	-3.3
CCc1nc2oc3ccc(C)cc3c(=O)c2cc1C(=O)OC	.	.	.	.	.	-4.0
Cc1sc2nc(SCC(=O)C(C)(C)C)n(Cc3ccco3)c(=O)c2c1C	-0.6	-3.0	-4.2	3.6	34.8*	7.0
CCCNC(=O)NC(=O)COC(=O)c1ccc(S(=O)(=O)N(C)c2ccccc2OC)cc1	6.0	6.0	-2.0	-2.7	15.2*	0.7
O=c1[nH]c2ccccc2n1C1CCCCC1	1.4	-1.7	64.1*	0.4	1.8	4.8
Cc1ccc2cc(CN(CC3CCCO3)C(=S)Nc3ccccc3)c(=O)[nH]c2c1C (stereo not given)	7.6	1.0	53.0*	33.4	10.8	8.2
O=S(=O)(NCC1CCN(c2ccc(S(=O)(=O)N3CCOCC3)cc2)CC1)c1ccc(F)cc1	.	.	.	.	.	4.9
O=C(CCc1ccccc1)Nc1ccc(F)cc1F	4.2	0.8	47.4*	-4.2	4.1	1.2
O=C(CNC(=O)c1ccco1)OCC(=O)c1ccc([N+](=O)[O-])cc1	.	.	.	.	.	-1.9
O=C(Nc1ccc(S(=O)(=O)N2CCCCC2)cc1)c1ccc(CN2CCc3ccccc3C2)cc1	33.7*	29.9*	15.1	3.8	2.4	12.3
COc1ccccc1S(=O)(=O)Cc1ccc(C(=O)N2CCN(c3ccc(C)cc3)C(C)C2)o1 (stereo not given)	1.8	3.1	-30.2	-0.6	17.1	9.5
COCCCN1C(=O)CS/C1=N\S(=O)(=O)c1ccccc1	-0.5	-3.0	.	-1.5	.	0.3
SMILES	BaF3 parental	Ba/F3 V617F tox	APP 5UTR inh	bCat nuc transl	MT stabilizer	IEC-6 tox
CCC(c1nnnn1C1CCCC1)N(Cc1cccs1)Cc1cc2cc(C)ccc2[nH]c1=O (stereo not given)	-2.7	-4.6	-11.8	91.1*	35.5*	-6.1
CC(C)(C)OC(=O)NCCCC[C@H](NC(=O)c1nc[nH]c1C(=O)N1CCN(C(=O)OC(C)(C)C)CC1)C(=O)OC(C)(C)C	-6.3	3.7	-16.7	0.7	2.2	9.1
Cc1ncc([N+](=O)[O-])n1CC(=O)Nc1ccc(F)cc1F	.	.	.	.	.	-3.0
COc1ccc(C2C(C(=O)Nc3cccc(OC)c3)c3ccccc3C(=O)N2C)cc1 (stereo not given)	3.3	-1.5	-37.5	-0.9	2.7	-1.4
CC(C)Cc1ccc(C(C)C(=O)Nc2ccccc2O)cc1 (stereo not given)	37.8*	10.8	.	-0.3	.	-1.9
COc1ccccc1CC(=O)N1CCN(C(=O)c2ccco2)CC1	.	.	.	.	.	-3.7
O=[N+]([O-])c1c(Nc2ccccn2)cc(Cl)c2nonc12	-1.1	0.5	.	-0.4	.	62.6*
O=C(NC(=S)Nc1cccc(Cl)c1N1CCCCC1)c1cccs1	3.2	-0.1	-2.6	0.3	25.8*	2.8
Cc1ccc(-c2nnn(CC(=O)NC3CC4CCC3C4)n2)cc1 (stereo not given)	-1.8	-0.9	-3.1	0.1	4.0	-1.9
CCOc1ccc(S(=O)(=O)Oc2ccc3ccccc3c2)cc1	1.9	0.3	1.2	1.2	16.7*	2.6
C[N+]1=C(/C=C/Nc2ccccc2Cl)C(C)(C)c2ccccc21	63.1*	58.8*	1.0	0.3	4.6	0.3
CSc1ccc(/C=C(\NC(=O)c2ccc(C)cc2)C(=O)NN)cc1	56.8*	12.8	.	-0.5	.	-4.0
COc1cc(C2CC(=O)N(c3ccc(C)cc3)C(=O)C2)cc(OC)c1OC	-1.2	2.9	.	75.0*	.	7.2
COc1ccccc1C(c1c(N)n(C)c(=O)n(C)c1=O)C(C)[N+](=O)[O-] (stereo not given)	3.4	-3.6	.	0.0	.	-7.5
O=C(C[n+]1cc(-c2ccccc2)n2c1CCC2)N1c2ccccc2Sc2ccccc21	6.3	0.0	-0.5	-0.5	1.9	-3.8
COc1cccc(C(C(=O)NC2CCCC2)N(C(=O)c2ccco2)c2ccc(NC(C)=O)cc2)c1OC (stereo not given)	.	.	.	.	.	-1.1
CC(=O)c1cccc(S(=O)(=O)NCCC(=O)O)c1	34.3*	-3.5	-7.6	-4.3	4.2	1.4
CCCc1nc2sc3c(SCC(=O)NCc4ccco4)ncnc3c2c2c1CCC2	8.4	-2.0	-2.5	76.9*	15.2*	-10.6
COc1ccc(CCNc2ncnc3sccc23)cc1OC	69.5*	64.5*	-27.8	0.9	2.3	21.8
O=C(C1=C[C@H](c2ccccc2)C[C@H](OCc2ccc(CO)cc2)O1)N1CCN(Cc2ccccc2)CC1	3.0	-1.1	0.5	-1.0	3.7	-0.9
CCc1nc(N2CCCCC2C)c2oc3ccccc3c2n1 (stereo not given)	-1.1	-2.5	.	113.7*	31.3*	-5.6
C=C(C)COc1ccc2c(C)c(CC(=O)N3C[C@H]4C[C@@H](C3)c3cccc(=O)n3C4)c(=O)oc2c1C	.	.	.	.	.	5.1
Cc1ccc2c(c1)nnn2C1CCN(S(=O)(=O)c2ccc(C(=O)N3C(C)CCCC3C)cc2)CC1 (stereo not given)	57.7*	50.8*	5.4	0.5	5.6	5.9
Cc1ccccc1N1C(N)=NC(N)=NC1(C)C	56.9*	56.3*	-4.1	2.5	3.7	-4.1
